According to ChEMBL document CHEMBL1145036, “Inhibition of papilloma formation by analogues of 7,8-dihydroretinoic acid” (2003):
Values joined by “and” are separate entries in the source; they are usually repeats but may differ in a detail not shown here. Identical values can stand only once.

Experiments:
Mus musculus [1] = species: Mus musculus; assay: Antitumor activity in CD-1 female mouse skin Papilloma assay; assay type: functional
Procedure, shortened: (§1)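 CD-1 female mice. Initiation with DMBA (0.2 μmol in 0.2 mL acetone) on shaved dorsal skin. Promotion began 14 days later with TPA (10 nmol in acetone) twice weekly. Retinoid applied topically in 0.2 mL acetone to the same area. Dose-response used 137.7/135.7, 45.9, 15.3 or 5.1 nmol. Papillomas counted per mouse at day 83–89 after promotion start. Tumor-free mice also recorded. ED50 derived from the dose-response.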

[2] = biological target: T1, Retinoic acid receptor alpha (Mus musculus) (UniProt P11416); assay: Inhibition of [3H]-retinoic acid binding to murine retinoic acid receptor RAR alpha; design: concentration or dose not given beside the values; conditions: concentration not given here
T1 sequence (whole entry): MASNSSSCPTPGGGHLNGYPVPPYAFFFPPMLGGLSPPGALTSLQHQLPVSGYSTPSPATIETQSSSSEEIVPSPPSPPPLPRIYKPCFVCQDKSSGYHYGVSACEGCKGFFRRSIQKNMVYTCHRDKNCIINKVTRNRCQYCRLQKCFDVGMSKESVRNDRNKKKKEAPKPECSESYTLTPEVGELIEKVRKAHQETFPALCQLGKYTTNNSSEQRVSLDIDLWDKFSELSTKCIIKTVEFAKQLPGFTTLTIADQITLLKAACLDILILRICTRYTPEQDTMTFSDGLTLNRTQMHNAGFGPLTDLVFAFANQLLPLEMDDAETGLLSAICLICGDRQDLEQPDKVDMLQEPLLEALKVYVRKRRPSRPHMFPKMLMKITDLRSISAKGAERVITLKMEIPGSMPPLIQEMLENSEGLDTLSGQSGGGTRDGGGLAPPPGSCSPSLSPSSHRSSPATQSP
Procedure, shortened: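 RARα binding: inhibition of tritiated retinoic acid binding by a 200-fold molar excess of unlabeled retinoid, expressed as percent inhibition.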

Mus musculus [3] = species: Mus musculus; assay: Antitumor activity in CD-1 female mouse skin Papilloma assay at 45.9 nmol dose; assay type: functional; procedure, shortened: as §1
Mus musculus [4] = species: Mus musculus; assay: Antitumor activity in CD-1 female mouse skin Papilloma assay at 135.7 nmol dose; assay type: functional; procedure, shortened: as §1
Mus musculus [5] = species: Mus musculus; assay: Antitumor activity in CD-1 female mouse skin Papilloma assay at 5.1 nmol dose; assay type: functional; procedure, shortened: as §1
Mus musculus [6] = species: Mus musculus; assay: Antitumor activity in CD-1 female mouse skin Papilloma assay at 15.3 nmol dose; assay type: functional; procedure, shortened: as §1

SMILES	inhibition [2]	ED50 (Mus musculus [1])	other results
COC(=O)/C=C(C)/C=C/C=C(\C)C(=O)Nc1ccc(C(C)(C)C)cc1C(C)(C)C	–	> 100 nmol	–
COc1cc(NC(=O)/C(C)=C/C=C/C(C)=C/C(=O)O)cc(OC)c1	–	> 45.9 nmol	–
CC(/C=C/C=C(\C)COc1c(C)cc(C)cc1C)=C\C(=O)O	30%	60 nmol	–
CC(/C=C/C=C(\C)C(=O)Nc1c(C)cc(C)cc1C)=C\C(=O)O	–	> 100 nmol	–
CC(/C=C/C=C(\C)COc1c(Cl)cc(F)cc1Cl)=C\C(=O)O	–	> 100 nmol	–
CCOC(=O)/C=C(C)/C=C/C=C(C)/C=C/c1c(C)cc(OC)c(C)c1C [ETRETINATE]	–	7.2 nmol	–
CC1=C(/C=C/C(C)=C/C=C/C(C)=C/C(=O)O)C(C)(C)CCC1 [TRETINOIN]	–	5.2 nmol	Control (Mus musculus [6]): 8%

Continued, in another order:

inhibition [2]	SMILES	ED50 (Mus musculus [1])	other results
0%	CC(/C=C/C=C(\C)C(=O)Nc1ccc(C(C)(C)C)cc1C(C)(C)C)=C\C(=O)O	> 100 nmol	–
5%	CC(/C=C/C=C(\C)COc1ccc(C(C)(C)C)cc1C(C)(C)C)=C\C(=O)O	> 45.9 nmol	–
30%	CC(/C=C/C=C(\C)COc1cc(C)cc(C)c1C)=C\C(=O)O	27 nmol	Control (Mus musculus [3]): 36%; No. of tumors/mouse (Mus musculus [3]): 15 and 5; Control (Mus musculus [4]): 10%; Control (Mus musculus [5]): 89%; No. of tumors/mouse (Mus musculus [5]): 29 and 12.4; Control (Mus musculus [6]): 66%; No. of tumors/mouse (Mus musculus [6]): 22 and 9.2
0%	CC(/C=C/C=C(\C)COc1ccc(F)cc1C)=C\C(=O)O	45.9 nmol	–
25%	COc1ccc(OC/C(C)=C/C=C/C(C)=C/C(=O)O)c(C(C)(C)C)c1	> 100 nmol	–
15%	CC(/C=C/C=C(\C)C(=O)Nc1c(C)cc(C(C)(C)C)cc1C(C)(C)C)=C\C(=O)O	–	–
